From ChEMBL document CHEMBL2203131, “An unusually cold active nitroreductase for prodrug activations” (Bioorg Med Chem, 2012)

Assays:
[1] = Ratio of apparent Km for Escherichia coli NfsB-mediated prodrug conversion to apparent Km for Staphylococcus saprophyticus ATCC 15305 Ssap-NtrB-mediated prodrug conversion; format: ADME
[2] = Ratio of apparent Kcat to apparent Km for Escherichia coli AzoR-mediated prodrug conversion using NADH as cofactor by steady state kinetic analysis; format: ADME
[3] = Ratio of apparent Kcat to apparent Km for Escherichia coli NfsB-mediated prodrug conversion using NADH as cofactor by steady state kinetics analysis; format: ADME
[4] = Ratio of apparent Kcat to apparent Km for Escherichia coli NfsA-mediated prodrug conversion using NADPH as cofactor by steady state kinetic analysis; format: ADME
[5] = Prodrug conversion in Tris-HCl buffer using NADPH as cofactor assessed as Escherichia coli NfsB-mediated reduction by steady state kinetics analysis; format: ADME; conditions: for Km: read-out: Km(app)
[6] = Prodrug conversion in sodium phosphate buffer using NADPH as cofactor assessed as Bacillus amyloliquefaciens CAMR 0454 ywrO-mediated reduction by steady state kinetics analysis; format: ADME
[7] = Ratio of apparent Kcat to apparent Km for Escherichia coli AzoR-mediated prodrug conversion using NADPH as cofactor by steady state kinetic analysis; format: ADME
[8] = Prodrug conversion in Tris-HCl buffer assessed as Staphylococcus saprophyticus ATCC 15305 Ssap-NtrB-mediated [5-(aziridin-1-yl)-2-hydroxyamino-4-nitrobenzamide] formation after 30 mins by HPLC analysis; format: ADME; conditions: 0.5 h
How it was run: (§1)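 CB1954 (1 mM final) or SN23862 (80 µM) was incubated in degassed 50 mM Tris-Cl pH 7.0, kept anaerobic by nitrogen bubbling, with 50 µg/ml Ssap-NtrB and 3.4 mM NADPH for at least 30 min at 18–20 °C. Reactions were stopped with ice-cold methanol, held at −80 °C, then centrifuged. Products were resolved by reverse-phase C18 HPLC with an acetonitrile–water gradient. Detection was at 260/420 nm, or 390/450 nm for SN23862.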

[9] = Prodrug conversion in Tris-HCl buffer assessed as Staphylococcus saprophyticus ATCC 15305 Ssap-NtrB-mediated reduction by steady state kinetics analysis; format: ADME; conditions: for Km: read-out: Km(app)
How it was run: (§2)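 Steady-state kinetics with purified His6-Ssap-NtrB used CB1954 at 0.05–4 mM or a series of SN23862 concentrations in 50 mM Tris-Cl pH 7.0 containing 4% DMSO. Parameters came from nonlinear Michaelis–Menten fitting. One unit is defined as 1 µmol substrate converted per min, and specific activity was expressed per mg active enzyme.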

[10] = Prodrug conversion in buffer using NADH as cofactor assessed as Escherichia coli AzoR-mediated reduction by steady state kinetics analysis; format: ADME
[11] = system: Staphylococcus saprophyticus; test: Activity of Staphylococcus saprophyticus ATCC 15305 Ssap-NtrB assessed as residual activity measured for 10 mins at 15 degC by spectrophotometric analysis
[12] = Ratio of apparent Kcat to apparent Km for Staphylococcus saprophyticus ATCC 15305 Ssap-NtrB-mediated reduction by steady state kinetics analysis; format: ADME; how it was run: as §2
[13] = Prodrug conversion in Tris-HCl buffer using NADH as cofactor assessed as Escherichia coli NfsB-mediated reduction by steady state kinetics analysis; format: ADME; conditions: for Km: read-out: Km(app)
[14] = Prodrug conversion in Tris-HCl buffer assessed as Staphylococcus saprophyticus ATCC 15305 Ssap-NtrB-mediated [5-(aziridin-1-yl)-4-hydroxyamino-2-nitrobenzamide] formation after 30 mins by HPLC analysis; format: ADME; conditions: 0.5 h; how it was run: as §1
[15] = Prodrug conversion in buffer using NADPH as cofactor assessed as Escherichia coli AzoR-mediated reduction by steady state kinetics analysis; format: ADME
[16] = Prodrug conversion in buffer using NADPH as cofactor assessed as Escherichia coli NfsA-mediated reduction by steady state kinetics analysis; format: ADME
[17] = Ratio of apparent Kcat to apparent Km for Escherichia coli NfsB-mediated prodrug conversion using NADPH as cofactor by steady state kinetics analysis; format: ADME
[18] = system: Staphylococcus saprophyticus; test: Activity of Staphylococcus saprophyticus ATCC 15305 Ssap-NtrB assessed as residual activity measured for 10 mins at 3 degC by spectrophotometric analysis
[19] = Ratio of apparent Kcat to apparent Km for Bacillus amyloliquefaciens CAMR 0454 ywrO-mediated prodrug conversion using NADPH as cofactor by steady state kinetic analysis; format: ADME
[20] = Ratio of apparent Kcat/apparent Km for Escherichia coli NfsB to apparent Kcat/apparent Km for Staphylococcus saprophyticus ATCC 15305 Ssap-NtrB; format: ADME
[21] = Prodrug conversion in sodium phosphate buffer using NAD(P)H as cofactor assessed as Bacillus amyloliquefaciens CAMR 0454 ywrO-mediated reduction by steady state kinetics analysis; format: ADME
[22] = Prodrug conversion in Tris-HCl buffer assessed as Staphylococcus saprophyticus ATCC 15305 Ssap-NtrB-mediated reduction after 30 mins by HPLC analysis; format: ADME; conditions: 0.5 h; how it was run: as §1

Q: With `NC(=O)c1cc(N2CC2)c([N+](=O)[O-])cc1[N+](=O)[O-]` [TRETAZICAR] as the compound, how does the Ratio [1] read?
A: 20

Q: And the Kcat/Km [2]?
A: 23 M⁻¹ s⁻¹

Q: And the Kcat/Km [3]?
A: 5600 M⁻¹ s⁻¹

Q: What about the Kcat/Km [4] of the same compound?
A: 73000 M⁻¹ s⁻¹

Q: And the “Kcat(app)” value [5]?
A: 26 s⁻¹

Q: And the Km [5]?
A: 3600 µM

Q: And the “Kcat(app)” value [6]?
A: 8.2 s⁻¹

Q: What about the Km ([6]; read-out: Km(app)) of the same compound?
A: 618 µM

Q: And the Kcat/Km [7]?
A: 110 M⁻¹ s⁻¹

Q: And the Drug metabolism [8]?
A: Active

Q: And the “Kcat(app)” value [9]?
A: 2.26 s⁻¹

Q: What about the Km [9] of the same compound?
A: 1070 µM

Q: And the “Kcat(app)” value [10]?
A: 0.15 s⁻¹

Q: And the Km ([10]; read-out: Km(app))?
A: 6600 µM

Q: What about the Activity [11] of the same compound?
A: 55%

Q: What about the Kcat/Km [12] of the same compound?
A: 2120 M⁻¹ s⁻¹

Q: And the “Kcat(app)” value [13]?
A: 62 s⁻¹

Q: And the Km [13]?
A: 11000 µM

Q: And the Drug metabolism [14]?
A: Active

Q: What about the “Kcat(app)” value [15] of the same compound?
A: 0.15 s⁻¹

Q: And the Km ([15]; read-out: Km(app))?
A: 1400 µM

Q: What about the “Kcat(app)” value [16] of the same compound?
A: 16 s⁻¹

Q: And the Km ([16]; read-out: Km(app))?
A: 220 µM

Q: And the Kcat/Km [17]?
A: 7300 M⁻¹ s⁻¹

Q: What about the Activity [18] of the same compound?
A: 55%

Q: What about the Kcat/Km [19] of the same compound?
A: 13268 M⁻¹ s⁻¹

Q: What does the source list for `NC(=O)N/N=C/c1ccc([N+](=O)[O-])o1` [NITROFURAZONE]?
A: Kcat/Km [3]: 66875 M⁻¹ s⁻¹; Kcat(app) [5]: 10.5 s⁻¹; Km [5]: 170 µM; Kcat(app) [9]: 2.2 s⁻¹; Km [9]: 49.8 µM; Kcat/Km [12]: 44180 M⁻¹ s⁻¹; Kcat(app) [13]: 10.7 s⁻¹; Km [13]: 160 µM; Ratio [20]: 1.4; Kcat/Km [17]: 61764 M⁻¹ s⁻¹

Q: Which Drug metabolism [21] does the source give for `NC(=O)c1cc(N(CCCl)CCCl)c([N+](=O)[O-])cc1[N+](=O)[O-]` here?
A: Not Active

Q: And the “Kcat(app)” value [9]?
A: 0.77 s⁻¹

Q: And the Km [9]?
A: 82.4 µM

Q: What about the Activity [11] of the same compound?
A: 60%

Q: What about the Kcat/Km [12] of the same compound?
A: 9350 M⁻¹ s⁻¹

Q: And the Drug metabolism [22]?
A: Active

Q: What about the Activity [18] of the same compound?
A: 60%
